Where two headings read alike, the source gives them in different places. Marks after values point to notes of the source that are not given here.
Assays:
human plasma = experiment: In vitro protein binding in human plasma; assay type: in vitro ADME; conditions: in humans (plasma)
[1] = In vitro protein binding in human plasma; assay type: in vitro ADME; conditions: human, plasma
[2] = Urinary excretion and renal clearance after a single 50-mg dose; assay type: in vivo, human; conditions: for CL renal: human, urine, oral, 50 mg, mean renal clearance
Method in brief: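 In study 2, a single oral 50-mg capsule was taken with ≈240 mL water after an overnight fast. Urine was collected predose, 0–4 h and 4–24 h post-dose and pooled per interval for each subject. Analytes were quantified by validated LC-MS/MS with deuterated internal standards over a nominal urine range of 5 to 5000 ng/mL.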

[3] = In vitro protein binding in α1-acid glycoprotein solution; assay type: in vitro ADME; conditions: human
[4] = assay type: in vivo, human; conditions: for CL/F / Vd/F: acalabrutinib; for CL/F / Vd/F / half-life: arithmetic mean (SD); for AUC: AUC0‐inf; for Vd/F: Vz/F; for half-life: t1/2, total plasma acalabrutinib; for Tmax: median (minimum, maximum)
human serum albumin = human serum albumin (Homo sapiens, UniProt P02768); experiment: In vitro protein binding in human serum albumin solution; assay type: in vitro ADME
[5] = cited from earlier work
[6] = Earlier clinical studies of acalabrutinib; assay type: in vivo, human; conditions: 400-mg vs 50-mg dose, healthy subjects (data on file)
Safety evaluation = assay type: in vivo, human; conditions: for Number (%) of subjects with TEAEs: single oral 50-mg dose
Method in brief: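 After an overnight fast, subjects took a single oral 50-mg dose as capsules with ≈240 mL water on day 1. AEs were collected until follow-up contact 14 days post-dose. Safety monitoring covered concomitant medications, serial hematology, serum chemistry and urinalysis, vital signs, 12-lead ECGs and physical examinations. Findings were summarized descriptively.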

[7] = acalabrutinib, matched normal hepatic function subjects
[8] = acalabrutinib, subjects with severe hepatic impairment
[9] = both, human, plasma, po, 50 mg, single oral 50-mg dose, Control (n = 13)
[10] = both, human, plasma, po, 50 mg, single oral 50-mg dose, Mild (n = 6)
[11] = both, human, plasma, po, 50 mg, single oral 50-mg dose, Moderate (n = 6)
[12] = human, plasma, po, 50 mg, single oral 50-mg dose, Severe (n = 8)
[13] = plasma acalabrutinib, Mild vs normal hepatic function (reference)
[14] = plasma acalabrutinib, Moderate vs normal hepatic function (reference)
[15] = plasma acalabrutinib, Severe vs normal hepatic function (reference)
[16] = severe hepatic impairment, study 2
[17] = healthy subjects (n = 17), relative to no pretreatment
[18] = healthy subjects, single 400-mg dose

human serum albumin, sequence (P02768 25-609): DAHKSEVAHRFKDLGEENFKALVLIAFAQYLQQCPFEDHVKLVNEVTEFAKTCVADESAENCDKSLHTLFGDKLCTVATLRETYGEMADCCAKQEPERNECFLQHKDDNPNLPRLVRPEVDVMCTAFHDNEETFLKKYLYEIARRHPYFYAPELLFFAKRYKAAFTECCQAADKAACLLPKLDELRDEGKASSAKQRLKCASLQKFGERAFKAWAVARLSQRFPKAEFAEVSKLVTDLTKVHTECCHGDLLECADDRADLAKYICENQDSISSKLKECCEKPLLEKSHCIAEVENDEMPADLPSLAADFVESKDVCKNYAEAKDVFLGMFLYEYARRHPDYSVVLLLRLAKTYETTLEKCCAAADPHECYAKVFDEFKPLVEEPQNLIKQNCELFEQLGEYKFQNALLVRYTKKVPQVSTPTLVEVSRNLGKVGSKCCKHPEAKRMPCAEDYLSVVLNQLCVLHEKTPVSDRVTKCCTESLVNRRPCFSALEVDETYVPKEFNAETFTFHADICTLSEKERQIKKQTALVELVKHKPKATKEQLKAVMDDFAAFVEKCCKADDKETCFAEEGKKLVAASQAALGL

## CC#CC(=O)N1CCC[C@H]1c1nc(-c2ccc(C(=O)Nc3ccccn3)cc2)c2c(N)nccn12 [Acalabrutinib]
Human plasma
  free fraction (percentage unbound): 2.5%
[1]
  fraction unbound: 0.025
[2]; [7]
  renal clearance as share of the systemic clearance: ≈ 0.5%
  CL renal: 21.2 mL/min
[2]; [8]
  renal clearance as share of the apparent systemic clearance: ≈ 1.7%
  CL renal: 12.9 mL/min
[2]; matched normal hepatic function subjects, 24-hour urine collection interval
  share of the 50‐mg oral dose excreted in urine: ≈ 0.6%
[2]; subjects with severe hepatic impairment
  share of the 50‐mg oral dose excreted in urine: approximately 1.8%
[3]
  fraction unbound: 0.589
[4]; single oral 50-mg dose, Control (n = 13)
  CL/F: 218.1 ± 103.1 ^a L/h
[4]; single oral 50-mg dose, Mild (n = 6)
  CL/F: 156.6 ± 91.1 L/h
[4]; single oral 50-mg dose, Moderate (n = 6)
  CL/F: 280.8 ± 372.7 L/h
[4]; single oral 50-mg dose, Severe (n = 8)
  CL/F: 48.7 ± 30.7 L/h
[4]; single oral 50-mg dose, Severe (n = 8), listed as acalabrutinib
  CL/F: 48.7 L/h
[4]; both, human, plasma, oral, 50 mg, LS Mean, plasma acalabrutinib, ANOVA, exponentiated LSM, Control, n 13
  AUC: 250 ng·h/mL
[4]; both, human, plasma, oral, 50 mg, LS Mean, plasma acalabrutinib, ANOVA, exponentiated LSM, Mild, n 6
  AUC: 366 ng·h/mL
[4]; both, human, plasma, oral, 50 mg, LS Mean, plasma acalabrutinib, ANOVA, exponentiated LSM, Moderate, n 6
  AUC: 326 ng·h/mL
[4]; both, human, plasma, oral, 50 mg, Cmax, LS Mean, plasma acalabrutinib, ANOVA, exponentiated LSM, Control, n 14
  Cmax: 152 ng/mL
[4]; both, human, plasma, oral, 50 mg, Cmax, LS Mean, plasma acalabrutinib, ANOVA, exponentiated LSM, Mild, n 6
  Cmax: 292 ng/mL
[4]; both, human, plasma, oral, 50 mg, Cmax, LS Mean, plasma acalabrutinib, ANOVA, exponentiated LSM, Moderate, n 6
  Cmax: 156 ng/mL
[4]; both, human, plasma, po, 50 mg, total plasma acalabrutinib, single oral 50-mg dose, Control (n = 13), geometric mean (geometric CV%)
  AUC: 250 ng·h/mL
[4]; both, human, plasma, po, 50 mg, total plasma acalabrutinib, single oral 50-mg dose, Mild (n = 6), geometric mean (geometric CV%)
  AUC: 366 ng·h/mL
[4]; both, human, plasma, po, 50 mg, total plasma acalabrutinib, single oral 50-mg dose, Moderate (n = 6), geometric mean (geometric CV%)
  AUC: 326 ng·h/mL
[4]; both, human, plasma, po, 50 mg, Cmax, total plasma acalabrutinib, single oral 50-mg dose, fasted, Control, normal hepatic function (n = 14), geometric mean (geometric CV%)
  Cmax: 152 ng/mL
[4]; both, human, plasma, po, 50 mg, Cmax, total plasma acalabrutinib, single oral 50-mg dose, fasted, Mild, Child-Pugh class A (n = 6), geometric mean (geometric CV%)
  Cmax: 292 ng/mL
[4]; both, human, plasma, po, 50 mg, Cmax, total plasma acalabrutinib, single oral 50-mg dose, fasted, Moderate, Child-Pugh class B (n = 6), geometric mean (geometric CV%)
  Cmax: 156 ng/mL
[4]; [9]
  Vd/F: 722 ± 520 L
  half-life: 2.2 ± 0.8 h
[4]; [10]
  Vd/F: 471 ± 222 L
  half-life: 2.3 ± 0.9 h
[4]; [11]
  Vd/F: 2140 ± 2720 L
  half-life: 7.9 ± 12.7 h
[4]; both, human, plasma, po, 50 mg, total plasma acalabrutinib, single oral 50-mg dose, Control (n = 14)
  Tmax: 0.6 h
[4]; both, human, plasma, po, 50 mg, total plasma acalabrutinib, single oral 50-mg dose, Mild (n = 6)
  Tmax: 0.8 h
[4]; both, human, plasma, po, 50 mg, total plasma acalabrutinib, single oral 50-mg dose, Moderate (n = 6)
  Tmax: 1 h
[4]; human, plasma, oral, 50 mg, LS Mean, plasma acalabrutinib, ANOVA, exponentiated LSM, Severe, n 8
  AUC: 1170 ng·h/mL
[4]; human, plasma, oral, 50 mg, Cmax, LS Mean, plasma acalabrutinib, ANOVA, exponentiated LSM, Severe, n 8
  Cmax: 726 ng/mL
[4]; human, plasma, po, 50 mg, total plasma acalabrutinib, single oral 50-mg dose, Severe (n = 8), geometric mean (geometric CV%)
  AUC: 1170 ng·h/mL
[4]; human, plasma, po, 50 mg, Cmax, total plasma acalabrutinib, single oral 50-mg dose, fasted, Severe, Child-Pugh class C (n = 8), geometric mean (geometric CV%)
  Cmax: 726 ng/mL
[4]; [12]
  Vd/F: 167 ± 70.3 L
  half-life: 2.7 ± 1.1 h
[4]; [13]
  AUC0‐inf GMR: Test/Reference: 146.2%
  Cmax GMR: Test/Reference: 191.3%
[4]; [14]
  AUC0‐inf GMR: Test/Reference: 130.5%
  Cmax GMR: Test/Reference: 102.2%
[4]; [15]
  AUC0‐inf GMR: Test/Reference: 467.3%
  Cmax GMR: Test/Reference: 476.2%
[4]; [16]
  increase of unbound acalabrutinib AUC0‐last compared with control subjects: 3.6 fold
  increase of unbound acalabrutinib Cmax compared with control subjects: 3.8 fold
[4]; single 50-mg dose, mild hepatic impairment
  increase of acalabrutinib Cmax compared with control subjects: 1.9 fold
[4]; single 50-mg dose, mild hepatic impairment (Child-Pugh class A)
  increase of acalabrutinib AUC compared with control subjects: 1.90 fold
[4]; single 50-mg dose, moderate hepatic impairment
  difference in acalabrutinib Cmax compared with control subjects: did not result in any appreciable difference
[4]; single 50-mg dose, moderate hepatic impairment (Child-Pugh class B)
  increase of acalabrutinib AUC compared with control subjects: 1.48 fold
[4]; total plasma acalabrutinib, single oral 50-mg dose, fasted, Moderate, Child-Pugh class B (n = 6), geometric mean (geometric CV%)
  Cmax: 155.7 (246.9) ng/mL
[4]; total plasma acalabrutinib, single oral 50-mg dose, Moderate (n = 6), geometric mean (geometric CV%)
  AUC0‐inf: 326.4 (177.9) ng • h/mL
Human serum albumin
  fraction unbound: 0.063
[5]
  mean elimination t1/2: ≈ 1 hour
[5]; [17]
  increase of mean plasma AUC0‐last in the presence of itraconazole: 5.1 fold
  increase of mean plasma Cmax in the presence of itraconazole: 3.9 fold
[5]; [18]
  mean AUC0‐last: 3966 ng·h/mL
  mean Cmax: 1672 ng/mL
[6]
  clinical margin of safety for the 50‐mg dose, AUC0‐last: ~16 fold
  clinical margin of safety for the 50‐mg dose, Cmax: ≈ 7.5 fold
Safety evaluation; Control (n = 14)
  Number (%) of subjects with TEAEs: 0
Safety evaluation; Mild hepatic impairment (n = 6)
  Number (%) of subjects with TEAEs: 2 (33)
Safety evaluation; Moderate hepatic impairment (n = 6)
  Number (%) of subjects with TEAEs: 0
Safety evaluation; Overall (N = 34)
  Number (%) of subjects with TEAEs: 3 (9)
Safety evaluation; Severe hepatic impairment (n = 8)
  Number (%) of subjects with TEAEs: 1 (13)
Safety evaluation; single oral dose of 50 mg, healthy subjects and subjects with mild, moderate, or severe hepatic impairment
  tolerability: well tolerated
Safety evaluation; single oral dose of 50 mg, study 1 and study 2
  deaths, serious AEs, discontinuations due to AEs: no deaths, serious AEs, or subject discontinuations due to AEs

Reference: article PMC9303693 (Journal of Clinical Pharmacology, 2022)
